Mot1-301 SUMO: SUMOylation pathway inhibition by Mot1-301 growth rescue | 320,000 compounds, 1% hits | growth rescue, % at 18.8 µM | AID 2716 | S. cerevisiae Mot1-301 growth rescue, ATP luminescence, 38.5C; percent above DMSO median, 100 means doubled;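 active = every valid replicate shows activation above 250% relative to neutral control wells; inactive = the rest, any valid replicate at or below 250%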
T cruzi inh: T. cruzi replication inhibition; inhibition, % (test concentration not listed); AID 1885; T. cruzi beta-gal in NIH3T3, luminescence, 90 h; 300,000 compounds, 1.4% hits;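 active = mean inhibition across valid replicates above about 55%, limit read from the data; inconclusive = mean below that limit but half or more replicates reach it; inactive = mean below it, under half of replicates reach it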;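 note: signal also drops with host cell toxicity which is not excluded here; higher percent means less beta-gal luminescence so fewer parasites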
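System – NIH/3T3 host cells with β-galactosidase reporter T. cruzi · Doses – single 50 nL compound addition per well in DMSO · Reagent – 5000 T. cruzi trypomastigotes/well · Medium – Low-serum DMEM with 2% FBS · Timing – ≥90 h infection period, 3 h prior cell attachment · Evaluation – parasite load inhibition, % · Technique – GalScreen luminescence, 60 min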
Beta cell apopt: beta cell apoptosis inhibition. INS-1E cytokine-induced death, ATP luminescence, 48 h; percent of positive-control rescue, neutral wells zero. protection from apoptosis, % (test concentration not listed). 300,000 compounds, 0.8% hits. AID 435005;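 active = Every replicate reaches about 75%, or at least half do and their mean reaches it too, limit read from the data; inconclusive = At least half of replicates reach the limit but their mean does not; inactive = Under half of replicates reach the limit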;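 note: higher means more ATP so stronger rescue from cytokine killing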
CSC inhib: blocks cancer stem cells. cancer stem cell-like cells viability, luminescence. inhibition, % at 7.5 µM. 300,000 compounds, 1.1% hits. AID 2717; in the data active = inhibition above about 75%; inconclusive = no clear call, values can overlap the other calls; tested in HMLE shEcad cells
WT yeast gro inh: growth inhibition of WT yeast, mitochondrial fusion screen | mitochondrial fusion phenotypic screen, WT strain | inhibition, % at 10 µM | 190,000 compounds, 2.1% hits; in the data active = inhibition above about 58%; tested in S. cerevisiae
Efflux pump mplx: inhibitors of Candida antifungal efflux pumps expressed in yeast; S. cerevisiae Candida pump triplex, Nile Red efflux; inhibition, % at 10 µM; 330,000 compounds, 0.44% hits;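 active = plate passing quality check with inhibition over a set limit, or well fluorescence over plate mean plus 4 SD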;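 note: Nile Red retained in pooled yeast measured as flow cytometry median fluorescence; higher means more Nile Red kept so more efflux inhibition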
Of the large screens only hits and unclear results are named; the others gave an inactive call. An excerpt weighted towards active compounds, which were near 4.8% of everything screened.

Cc1nn2c(N3CCN(C)CC3)cc(C(C)(C)C)nc2c1-c1ccccc1	T cruzi inh 66.6 (no result: WT yeast gro inh)
O=[N+]([O-])/C=C/c1cn(Cc2ccc(F)cc2)c2ccccc12	Beta cell apopt 78.2, CSC inhib 137.0 (no result: WT yeast gro inh)
CCc1ccc(/C=C2\Oc3c(ccc(O)c3CN3CCN(CCO)CC3)C2=O)cc1	none (no result: WT yeast gro inh)
COc1ccc(Cl)cc1NC(=O)CN(C)CC(=O)Nc1c(C)n(C)n(-c2ccccc2)c1=O	Mot1-301 SUMO 280.8 (no result: T cruzi inh, WT yeast gro inh)
CC1CCN(CCc2nc3cc(NC(=O)COc4ccc([N+](=O)[O-])cc4)ccc3n2C)CC1	none (no result: WT yeast gro inh)
O=C(O)c1ccc(/C=C2\SC(=S)N(Nc3ccccc3)C2=O)cc1	Beta cell apopt 91 (no result: WT yeast gro inh)
CC(C)OCCCn1c(=N)c(C(N)=S)cc2c(=O)n3ccccc3nc21	T cruzi inh 69.0 (no result: Beta cell apopt)
c1ccc(CCNc2ncnc3ccccc23)cc1	Beta cell apopt 100
Cn1c(=O)c2c(-c3ccc(OC(F)F)cc3)cc(-c3ccccc3)nc2n(C)c1=O	none (no result: WT yeast gro inh)
O=C(O)CCc1nn2c3ccccc3nc2n(Cc2ccccc2)c1=O	none
CCOc1ccc(C(c2c(NC(=O)c3ccccc3)sc(C)c2C)N2CCN(CCO)CC2)cc1 (configuration not stated)	WT yeast gro inh 68
O=C(Nc1ccccc1)O[C@@H]1C[C@H]2CCC(=O)N3CC[C@@H](C1)[C@@H]23	none (no result: WT yeast gro inh)
COc1ccc(NC(=S)/N=C(\N)Nc2nc(C)c3ccc(C)cc3n2)cc1	none (no result: CSC inhib)
CC1=C(C(=O)OC(C)(C)C)C(c2cccc3ccccc23)NC(=O)N1 (configuration not stated)	none (no result: WT yeast gro inh)
Cc1nn(C)c(C)c1C1C(C#N)=C(N)OC2=C1C(=O)CCC2 (configuration not stated)	Mot1-301 SUMO 311
O=C(Nc1ccccc1)C1C2CCC3C(CCC21)C3(Cl)Cl (configuration not stated)	none
O=C(COc1ccccc1Cl)Nc1cc(Cl)ccc1Oc1ccccc1	CSC inhib 89
c1ccc(NC2=NCCN2CC2CCCCCC2)cc1	none (no result: T cruzi inh, WT yeast gro inh)
O=C(COC(=O)C1(c2ccc(Cl)cc2)CCCC1)Nc1ncc(C(F)(F)F)cc1Cl	WT yeast gro inh 68
CC(C)C(c1nnnn1Cc1ccccc1)N(Cc1ccco1)Cc1cccs1 (configuration not stated)	none
COc1ccccc1NC(=O)c1cc(OC)c(OC)cc1[N+](=O)[O-]	none
O=C(CCc1ccccc1)NC(c1cccs1)c1cc(Cl)c2cccnc2c1O (configuration not stated)	T cruzi inh 66 (no result: Mot1-301 SUMO, Beta cell apopt, CSC inhib, Efflux pump mplx)
CC(C)C(NC(=O)c1ccc(F)cc1)C(=O)N1CCN(c2ccccn2)CC1 (configuration not stated)	none (no result: T cruzi inh, WT yeast gro inh)
Cc1ccccc1/C=N/Nc1nc2ccccc2[nH]1	none (no result: Beta cell apopt)
CC(=O)N(C1=C(Cl)C(=O)c2ccccc2C1=O)C1CCCCC1	T cruzi inh 57.7 (no result: WT yeast gro inh)
C=C(C)[C@@H]1CCC2(C(=O)O)CC[C@]3(C)[C@H](CC[C@@H]4[C@@]5(C)CCC(=O)C(C)(C)[C@@H]5CC[C@]43C)[C@@H]12 (some centres not stated)	none
Cn1c2ccccc2c(=O)c2c(=O)n(C3CCCCC3)c(-c3ccco3)nc21	Mot1-301 SUMO 580 (no result: Beta cell apopt)
CCN(CC)CCCNC(=O)c1cc2c(=O)n(CC)c3ccccc3c2s1	none (no result: WT yeast gro inh)
O=C(Nc1ncc(Cc2cccc(Cl)c2)s1)c1cccs1	WT yeast gro inh 81 (no result: CSC inhib)
CC(=O)NC(c1cccs1)c1cc(Cl)c2ccccc2c1O (configuration not stated)	none (no result: T cruzi inh, WT yeast gro inh)
CCN(CC)CCCNc1nc2cc(OC)c(OC)cc2c2nc(-c3ccccc3)nn12	T cruzi inh 61.0
COc1cc(NC(=O)c2ccc3c(c2)OCCO3)ccc1NC(=O)c1cccs1	none
CN(C(=O)CSc1nc2ccccc2c(=O)n1C)C1CCS(=O)(=O)C1 (configuration not stated)	none (no result: T cruzi inh, WT yeast gro inh)
Cc1nc2scc(-c3cccs3)c2c(=O)[nH]1	none
Cc1cccc(N2CCN(C(c3ccccc3)c3nnnn3C(C)(C)C)CC2)c1C (configuration not stated)	WT yeast gro inh 75
Cc1cccc(N2CCN(C(=O)CCN3C(=S)NC(C)(C)CC3C)CC2)c1C (configuration not stated)	Mot1-301 SUMO 614.2
COc1ccc(CCNC(=O)COC(=O)/C=C/c2ccc(OCC#N)c(OC)c2)cc1OC	none
CN(C)/C=C(\C#N)C(=O)c1cccc(Oc2ccc(Br)cc2)c1	none
CC1(C)CC(=O)C2=C(C1)Oc1ncn(CCCO)c(=N)c1C2c1ccccc1 (configuration not stated)	none
COc1ccc(-n2nc([N+](=O)[O-])c(=NCCC3=CCCCC3)n2O)cc1	T cruzi inh 91 (no result: Mot1-301 SUMO)
CCCCc1c(CCC)c(=N)c2ccccc2n1C	T cruzi inh 60 (no result: CSC inhib)
Cc1ccc(C)c(NC(=S)NCc2ccc3[nH]c4c(c3c2)CCCC4)c1	WT yeast gro inh 79.6 (no result: CSC inhib)
CC(C)CC(=O)OC1C(N2CCOCC2)c2c(ccc(/C=C/C(=O)N3CCOCC3)c2O)OC1(C)C (configuration not stated)	none
Cc1ccc(NC(=O)N2N=C(c3ccc(F)cc3)CC2c2ccc(F)cc2)cc1 (configuration not stated)	WT yeast gro inh 77
Cc1cc(C)n(CCC(=O)N/N=C/c2c(O)ccc3ccccc23)n1	Beta cell apopt 93.5 (no result: WT yeast gro inh)
CC1CCCN(C(c2cccs2)c2nnnn2Cc2ccccc2)C1 (configuration not stated)	none
COc1cccc2c1Oc1ncccc1N(C(=O)CCC(=O)NCc1cccc(C)c1)C2	none (no result: WT yeast gro inh)
COc1ccc(CCNCC(O)COc2cccc(Br)c2)cc1 (configuration not stated)	none
CC1=C/C(=N\OS(=O)(=O)c2ccccc2)C(C)=CC1=O	Beta cell apopt 112, CSC inhib 118 (no result: T cruzi inh)
O=C(CSCc1ccc(F)cc1)N1CCN(c2ccc(F)cc2)CC1	none
COc1ccc(S(=O)(=O)N2CCOCC2)cc1NC(=O)Cn1nnc2ccccc2c1=O	none
COc1c2c(cc3c1C(CC(O)Cc1ccccc1)N(C)CC3)OCO2 (configuration not stated)	none (no result: WT yeast gro inh)
O=C(N/N=C/c1ccc(OC2CSC2)cc1)c1ccccc1	CSC inhib 88.5
Cn1cccc1-c1nc2ccccc2n1Cc1ccccc1	CSC inhib 88.2
CN(C)CCCN(C(=O)COc1ccc(Cl)cc1)c1nc2c(F)cccc2s1	T cruzi inh 80.0 (no result: Mot1-301 SUMO)
COc1ccc(-n2ncc3c(NCc4ccco4)ncnc32)cc1	WT yeast gro inh 68
CC[N+]1=C(C)C(C)(C)c2cc(C)ccc21	T cruzi inh 57.3, Beta cell apopt 101.5, CSC inhib inconclusive
CC(=O)c1ccc(NC(=S)NC(=O)Cc2ccc(Cl)cc2)cc1	none (no result: Beta cell apopt, WT yeast gro inh)
O=[N+]([O-])C(/C=C(\Cl)[N+](=O)[O-])=C(N1CCCCC1)N1CCCCC1	T cruzi inh 60.7
NNC(=O)c1cccc(COc2ccc(Br)cc2)c1	WT yeast gro inh 73
CS(=O)(=O)N(CC(=O)N1CCN(c2ccccc2)CC1)c1ccc(Cl)c(C(F)(F)F)c1	none
COc1ccccc1CN1CCCC(CN(CCN(C)C)C(=O)c2ccc(C)cc2)C1 (configuration not stated)	none (no result: WT yeast gro inh)
CCC(C(=O)Nc1cc(Cl)ccc1OC)c1ccccc1 (configuration not stated)	none
O=C(NCc1ccc(Cl)cc1)c1cccc(NC(=O)c2ccccc2)c1	CSC inhib 111
CCN(CC)S(=O)(=O)c1ccc(N2CCN(c3cccc(OC)c3)CC2)c([N+](=O)[O-])c1	T cruzi inh 65
COc1ccc(N=C2S/C(=C\c3ccc(N4CCOCC4)o3)C(=O)N2CCc2c[nH]c3ccccc23)cc1	T cruzi inh 56.4, Beta cell apopt 104.7
